In ChEMBL document CHEMBL1154100, “Tetrahydroisoquinolines as dopaminergic ligands: 1-Butyl-7-chloro-6-hydroxy-tetrahydroisoquinoline, a new compound with antidepressant-like activity in mice” (Bioorg Med Chem, 2009):
Activity calls are given as the source filed them. The calls are words filed in the database; no cut-off is given here.

Experiments:
Mus musculus [1] = test: Antidepressant-like activity in NMRI mouse assessed as increase in locomotor activity at 5 mg/kg, ip after 24 mins by photoelectronic actimeter method; format: functional; conditions: route intraperitoneal
In short: (§1)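 Naive male NMRI mice (25–30 g), n = 10/group; single ip injection (10 mL/kg, saline vehicle) 30 min before test, during the dark phase. Photoelectronic actimeter with two perpendicular infrared beams; beam crossings counted cumulatively at 6-min intervals over a 30-min session. Vs vehicle by ANOVA and Fisher PLSD; mean SD.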

Mus musculus [2] = test: Antidepressant-like activity in NMRI mouse assessed as reduction in immobility time at 0.01 mg/kg, ip by forced swimming test in presence of D2 receptor antagonist haloperidol; format: functional, organism-based; design: dose 0.01 mg/kg
In short: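 Male NMRI mice, 10/group. Haloperidol 0.03 mg/kg sc was injected just before ip test compound, 30 min before a 6-min forced swim (water 23–24 °C, depth 13 cm). Immobility was measured during the final 4 min. Analysis by ANOVA with Fisher PLSD.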

[3] = target: Sodium-dependent dopamine transporter (Rattus norvegicus) (UniProt P23977); test: Inhibition of DAT in Wistar rat striatal synaptosomes at 100 uM by [3H]dopamine uptake assay; format: subcellular; conditions: Brain
Sequence of Sodium-dependent dopamine transporter (Rattus norvegicus) (P23977 whole entry): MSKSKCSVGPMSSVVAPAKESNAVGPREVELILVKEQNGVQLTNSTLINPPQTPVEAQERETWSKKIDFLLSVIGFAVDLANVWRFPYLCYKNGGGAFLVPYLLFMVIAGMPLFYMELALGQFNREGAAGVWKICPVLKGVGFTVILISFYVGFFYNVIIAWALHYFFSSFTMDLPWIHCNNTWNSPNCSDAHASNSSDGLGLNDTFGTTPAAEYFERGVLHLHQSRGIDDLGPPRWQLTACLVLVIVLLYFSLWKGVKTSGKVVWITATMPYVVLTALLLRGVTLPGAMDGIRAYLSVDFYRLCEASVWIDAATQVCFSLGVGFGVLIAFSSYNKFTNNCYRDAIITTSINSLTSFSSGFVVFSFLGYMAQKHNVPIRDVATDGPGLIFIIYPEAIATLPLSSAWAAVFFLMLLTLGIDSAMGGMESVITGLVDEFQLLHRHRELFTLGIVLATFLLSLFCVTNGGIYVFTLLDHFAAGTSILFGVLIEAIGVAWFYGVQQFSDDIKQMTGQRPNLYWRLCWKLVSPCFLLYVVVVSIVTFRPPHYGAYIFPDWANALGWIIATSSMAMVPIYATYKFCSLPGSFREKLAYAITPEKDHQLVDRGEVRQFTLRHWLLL
In short: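 Synaptosomes were prepared from female Wistar rat striatum at 0–4 °C. Tissue was homogenized in 0.32 M sucrose, spun twice at 1000g for 10 min, and the pooled supernatants were spun at 16,000g for 30 min. The pellet was taken up in Krebs medium (pH 7.6, with glucose). Samples were preincubated for 10 min at 37 °C with pargyline, then given 0.5 nM final [³H]dopamine for 10 min. Uptake was stopped by ice-cold dilution and rapid fiberglass filtration.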

Mus musculus [4] = test: Antidepressant-like activity in NMRI mouse assessed as increase in locomotor activity at 0.01 mg/kg, ip after 6 mins by photoelectronic actimeter method; format: functional; conditions: route intraperitoneal; in short: as §1
D(1A) dopamine receptor = D(1A) dopamine receptor (Rattus norvegicus, UniProt P18901); test: Displacement of [3H]SCH23390 from dopamine D1 receptor in Wistar rat striatal membrane by liquid scintillation counting; format: cell membranes, Striatum
Sequence of D(1A) dopamine receptor (P18901 whole entry): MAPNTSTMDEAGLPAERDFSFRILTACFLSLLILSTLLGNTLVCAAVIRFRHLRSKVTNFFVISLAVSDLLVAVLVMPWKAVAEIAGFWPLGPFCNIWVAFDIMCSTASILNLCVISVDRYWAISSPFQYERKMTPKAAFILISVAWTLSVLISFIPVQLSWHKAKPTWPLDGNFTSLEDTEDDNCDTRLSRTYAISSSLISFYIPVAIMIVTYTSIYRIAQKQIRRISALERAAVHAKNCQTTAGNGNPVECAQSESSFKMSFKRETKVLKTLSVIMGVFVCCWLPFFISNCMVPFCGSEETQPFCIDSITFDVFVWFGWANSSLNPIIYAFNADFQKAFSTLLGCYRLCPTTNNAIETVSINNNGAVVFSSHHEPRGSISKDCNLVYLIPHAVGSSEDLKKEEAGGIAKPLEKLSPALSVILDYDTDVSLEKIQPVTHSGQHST
In short: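 Female Wistar rat striatum homogenized in 50 mM Tris-HCl pH 7.4, then washed twice at 49,000g. Membranes were resuspended in Tris-ions buffer (NaCl, CaCl2, KCl, MgCl2, 0.1% ascorbate). [3H]-SCH23390 displacement was read by filtration and scintillation counting. Ki was derived using KD 0.36 nM; 3–6 independent runs in duplicate, mean SEM.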

Mus musculus [5] = test: Antidepressant-like activity in NMRI mouse assessed as increase in locomotor activity at 0.2 mg/kg, ip after 30 mins by photoelectronic actimeter method; format: functional; conditions: route intraperitoneal; in short: as §1
Rattus norvegicus = species: Rattus norvegicus; test: Selectivity for Wistar rat dopamine D2 receptor over Wistar rat dopamine D1 receptor
Mus musculus [6] = test: Antidepressant-like activity in NMRI mouse assessed as increase in locomotor activity at 0.04 mg/kg, ip after 6 mins by photoelectronic actimeter method; format: functional; conditions: route intraperitoneal; in short: as §1
Mus musculus [7] = test: Antidepressant-like activity in NMRI mouse assessed as increase in locomotor activity at 0.2 mg/kg, ip by photoelectronic actimeter method in presence of D2 receptor antagonist haloperidol; format: functional, organism-based; design: dose 0.2 mg/kg
In short: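 Male NMRI mice, n = 10/group. Haloperidol 0.03 mg/kg sc given just before ip test compound (0.2 mg/kg) or saline, 30 min before testing. Spontaneous locomotion was counted as infrared beam crossings in a photoelectric actimeter over 30 min. Groups were compared by Fisher PLSD; mean SD.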

Mus musculus [8] = test: Antidepressant-like activity in NMRI mouse assessed as increase in locomotor activity at 25 mg/kg, ip after 24 mins by photoelectronic actimeter method; format: functional; conditions: route intraperitoneal; in short: as §1
Mus musculus [9] = test: Antidepressant-like activity in NMRI mouse assessed as increase in locomotor activity at 5 mg/kg, ip after 18 mins by photoelectronic actimeter method; format: functional; conditions: route intraperitoneal; in short: as §1
D(2) dopamine receptor = D(2) dopamine receptor (Rattus norvegicus, UniProt P61169); test: Displacement of [3H]raclopride from dopamine D2 receptor in Wistar rat striatal membrane by liquid scintillation counting; format: cell membranes, Striatum
Sequence of D(2) dopamine receptor (P61169 whole entry): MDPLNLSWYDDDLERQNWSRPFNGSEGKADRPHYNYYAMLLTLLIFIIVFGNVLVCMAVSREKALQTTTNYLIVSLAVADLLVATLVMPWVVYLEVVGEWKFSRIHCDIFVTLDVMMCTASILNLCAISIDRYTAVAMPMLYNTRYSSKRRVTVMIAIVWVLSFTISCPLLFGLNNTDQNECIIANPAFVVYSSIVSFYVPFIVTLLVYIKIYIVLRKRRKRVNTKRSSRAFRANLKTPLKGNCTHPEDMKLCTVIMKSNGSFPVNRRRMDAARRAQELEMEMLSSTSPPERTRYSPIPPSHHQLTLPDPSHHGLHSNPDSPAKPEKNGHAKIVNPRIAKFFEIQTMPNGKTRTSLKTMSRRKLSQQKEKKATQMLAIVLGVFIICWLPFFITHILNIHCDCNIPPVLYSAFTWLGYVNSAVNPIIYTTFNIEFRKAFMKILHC
In short: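 Striata from female Wistar rats (200–220 g) were homogenized in 50 mM Tris-HCl (pH 7.4) and centrifuged twice at 49,000g for 15 min at 4 °C. Membranes were resuspended in Tris buffer containing 120 mM NaCl, 2 mM CaCl₂, 5 mM KCl, 1 mM MgCl₂ and 0.1% ascorbic acid (pH 7.4). Samples were filtered, washed with cold buffer and counted by scintillation. Ki was derived using a [³H]raclopride KD of 1,25 nM, from 3–6 determinations run in duplicate.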

Mus musculus [10] = test: Antidepressant-like activity in NMRI mouse assessed as reduction in immobility time at 0.01 mg/kg, ip by forced swimming test; format: functional, organism-based; design: dose 0.01 mg/kg
In short: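 Male NMRI mice, 10/group, not pre-tested; ip dosing in saline 30 min before test. Each mouse swam 6 min in a cylinder (12 cm diameter, 13 cm water, 23–24 °C). Immobility was scored over the last 4 min after a 2-min delay. Imipramine 16 mg/kg was the reference. Analysis by ANOVA with Fisher PLSD.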

Mus musculus [11] = test: Antidepressant-like activity in NMRI mouse assessed as increase in locomotor activity at 0.04 mg/kg, ip after 30 mins by photoelectronic actimeter method; format: functional; conditions: route intraperitoneal; in short: as §1
Mus musculus [12] = test: Antidepressant-like activity in NMRI mouse assessed as increase in locomotor activity at 0.04 mg/kg, ip after 12 mins by photoelectronic actimeter method; format: functional; conditions: route intraperitoneal; in short: as §1
Mus musculus [13] = test: Antidepressant-like activity in NMRI mouse assessed as increase in locomotor activity at 1 mg/kg, ip after 12 mins by photoelectronic actimeter method; format: functional; conditions: route intraperitoneal; in short: as §1
Mus musculus [14] = test: Antidepressant-like activity in NMRI mouse assessed as increase in locomotor activity at 25 mg/kg, ip after 18 mins by photoelectronic actimeter method; format: functional; conditions: route intraperitoneal; in short: as §1
Mus musculus [15] = test: Antidepressant-like activity in NMRI mouse assessed as increase in locomotor activity at 0.2 mg/kg, ip after 18 mins by photoelectronic actimeter method; format: functional; conditions: route intraperitoneal; in short: as §1
Mus musculus [16] = test: Antidepressant-like activity in NMRI mouse assessed as increase in locomotor activity at 0.01 mg/kg, ip after 12 mins by photoelectronic actimeter method; format: functional; conditions: route intraperitoneal; in short: as §1
Mus musculus [17] = test: Antidepressant-like activity in NMRI mouse assessed as increase in locomotor activity at 25 mg/kg, ip after 30 mins by photoelectronic actimeter method; format: functional; conditions: route intraperitoneal; in short: as §1
Mus musculus [18] = test: Antidepressant-like activity in NMRI mouse assessed as increase in locomotor activity at 25 mg/kg, ip after 12 mins by photoelectronic actimeter method; format: functional; conditions: route intraperitoneal; in short: as §1
Mus musculus [19] = test: Antidepressant-like activity in NMRI mouse assessed as increase in locomotor activity at 0.04 mg/kg, ip after 18 mins by photoelectronic actimeter method; format: functional; conditions: route intraperitoneal; in short: as §1
Mus musculus [20] = test: Antidepressant-like activity in NMRI mouse assessed as increase in locomotor activity at 1 mg/kg, ip after 24 mins by photoelectronic actimeter method; format: functional; conditions: route intraperitoneal; in short: as §1
Mus musculus [21] = test: Antidepressant-like activity in NMRI mouse assessed as increase in locomotor activity at 0.2 mg/kg, ip after 6 mins by photoelectronic actimeter method; format: functional; conditions: route intraperitoneal; in short: as §1
Mus musculus [22] = test: Antidepressant-like activity in NMRI mouse assessed as increase in locomotor activity at 5 mg/kg, ip after 6 mins by photoelectronic actimeter method; format: functional; conditions: route intraperitoneal; in short: as §1
Mus musculus [23] = test: Antidepressant-like activity in NMRI mouse assessed as increase in locomotor activity at 1 mg/kg, ip after 18 mins by photoelectronic actimeter method; format: functional; conditions: route intraperitoneal; in short: as §1
Mus musculus [24] = test: Antidepressant-like activity in NMRI mouse assessed as increase in locomotor activity at 25 mg/kg, ip after 6 mins by photoelectronic actimeter method; format: functional; conditions: route intraperitoneal; in short: as §1
Mus musculus [25] = test: Antidepressant-like activity in NMRI mouse assessed as increase in locomotor activity at 1 mg/kg, ip after 6 mins by photoelectronic actimeter method; format: functional; conditions: route intraperitoneal; in short: as §1
Mus musculus [26] = test: Antidepressant-like activity in NMRI mouse assessed as increase in locomotor activity at 0.01 mg/kg, ip after 30 mins by photoelectronic actimeter method; format: functional; conditions: route intraperitoneal; in short: as §1
Mus musculus [27] = test: Antidepressant-like activity in NMRI mouse assessed as increase in locomotor activity at 5 mg/kg, ip after 30 mins by photoelectronic actimeter method; format: functional; conditions: route intraperitoneal; in short: as §1
Mus musculus [28] = test: Antidepressant-like activity in NMRI mouse assessed as increase in locomotor activity at 0.2 mg/kg, ip after 24 mins by photoelectronic actimeter method; format: functional; conditions: route intraperitoneal; in short: as §1
Mus musculus [29] = test: Antidepressant-like activity in NMRI mouse assessed as increase in locomotor activity at 0.2 mg/kg, ip after 12 mins by photoelectronic actimeter method; format: functional; conditions: route intraperitoneal; in short: as §1
Mus musculus [30] = test: Antidepressant-like activity in NMRI mouse assessed as increase in locomotor activity at 5 mg/kg, ip after 12 mins by photoelectronic actimeter method; format: functional; conditions: route intraperitoneal; in short: as §1
Mus musculus [31] = test: Antidepressant-like activity in NMRI mouse assessed as increase in locomotor activity at 0.01 mg/kg, ip after 18 mins by photoelectronic actimeter method; format: functional; conditions: route intraperitoneal; in short: as §1
Mus musculus [32] = test: Antidepressant-like activity in NMRI mouse assessed as increase in locomotor activity at 0.04 mg/kg, ip after 24 mins by photoelectronic actimeter method; format: functional; conditions: route intraperitoneal; in short: as §1
Mus musculus [33] = test: Antidepressant-like activity in NMRI mouse assessed as increase in locomotor activity at 0.01 mg/kg, ip after 24 mins by photoelectronic actimeter method; format: functional; conditions: route intraperitoneal; in short: as §1
Mus musculus [34] = test: Antidepressant-like activity in NMRI mouse assessed as increase in locomotor activity at 1 mg/kg, ip after 30 mins by photoelectronic actimeter method; format: functional; conditions: route intraperitoneal; in short: as §1

With `CCCCC1NCCc2cc(O)c(Cl)cc21` (stereo not given) the Activity (Mus musculus [1]) was 411, the Activity (Mus musculus [2]) was “inactive” and the Activity [3] was “inactive”. The Activity (Mus musculus [4]) was 72, the Ki (D(1A) dopamine receptor) was 3230 nM and the Activity (Mus musculus [5]) was 277. For the same compound, the fold change (FC) (Rattus norvegicus) was 49, the Activity (Mus musculus [6]) was 102 and the Activity (Mus musculus [7]) was “inactive”. The Activity (Mus musculus [8]) was 367, the Activity (Mus musculus [9]) was 345 and the Ki (D(2) dopamine receptor; read-out: pKi (converted)) was 60.3 nM. For the same compound, the Activity (Mus musculus [10]) was “Active”, the Activity (Mus musculus [11]) was 200 and the Activity (Mus musculus [12]) was 142. The Activity (Mus musculus [13]) was 200, the Activity (Mus musculus [14]) was 319 and the Activity (Mus musculus [15]) was 219. It also gave an Activity (Mus musculus [16]) of 105, an Activity (Mus musculus [17]) of 426 and an Activity (Mus musculus [18]) of 260. The Activity (Mus musculus [19]) was 170, the Activity (Mus musculus [20]) was 307 and the Activity (Mus musculus [21]) was 115. The Activity (Mus musculus [22]) was 153, the Activity (Mus musculus [23]) was 257 and the Activity (Mus musculus [24]) was 170. The Activity (Mus musculus [25]) was 122, the Activity (Mus musculus [26]) was 153 and the Activity (Mus musculus [27]) was 464. For the same compound, the Activity (Mus musculus [28]) was 255, the Activity (Mus musculus [29]) was 186 and the Activity (Mus musculus [30]) was 276. The Activity (Mus musculus [31]) was 133, the Activity (Mus musculus [32]) was 185 and the Activity (Mus musculus [33]) was 147. It also gave an Activity (Mus musculus [34]) of 340.

`CCCCC1c2cc(O)c(Cl)cc2CCN1C` (stereo not given) was tested, and the Activity [3] was “inactive”, the Ki (D(1A) dopamine receptor) was 1140 nM and the fold change (FC) (Rattus norvegicus) was 2.3. For the same compound, the Ki (D(2) dopamine receptor; read-out: pKi (converted)) was 395 nM.

In the case of `Oc1cc2c(cc1Cl)CCNC2Cc1ccccc1` (stereo not given), the Activity [3] is reported as “inactive”, the Ki (D(1A) dopamine receptor) is reported as 326 nM and the fold change (FC) (Rattus norvegicus) is reported as 4.8. For the same compound, the Ki (D(2) dopamine receptor; read-out: Ki) was 71 nM and the Ki (D(2) dopamine receptor; read-out: pKi (converted)) was 66.4 nM.

In the case of `CN1CCc2cc(Cl)c(O)cc2C1Cc1ccccc1` (stereo not given), the Activity [3] is reported as “inactive”, the Ki (D(1A) dopamine receptor) is reported as 111 nM and the fold change (FC) (Rattus norvegicus) is reported as 0.6. It also gave a Ki (D(2) dopamine receptor; read-out: pKi (converted)) of 207 nM.
